Test results from ChEMBL document CHEMBL4265989, “ω-Hydroxylation of α-tocopheryl quinone reveals a dual function for cytochrome P450-4F2 in vitamin E metabolism” (Bioorg Med Chem, 2018).

How the values were obtained:
Format in all cases: ADME
Cytochrome P450 4F2 [1] = target: T1, Cytochrome P450 4F2 (Homo sapiens, UniProt P78329); assay: Drug level in human liver microsomes treated with BSA bound d6-alpha-tocopheryl quinone assessed as CYP4F2-mediated compound formation at 4.4 mM preincubated for 10 mins followed by NADPH addition measured after 20 mins by LS-MS analysis
T1 sequence (P78329 whole entry): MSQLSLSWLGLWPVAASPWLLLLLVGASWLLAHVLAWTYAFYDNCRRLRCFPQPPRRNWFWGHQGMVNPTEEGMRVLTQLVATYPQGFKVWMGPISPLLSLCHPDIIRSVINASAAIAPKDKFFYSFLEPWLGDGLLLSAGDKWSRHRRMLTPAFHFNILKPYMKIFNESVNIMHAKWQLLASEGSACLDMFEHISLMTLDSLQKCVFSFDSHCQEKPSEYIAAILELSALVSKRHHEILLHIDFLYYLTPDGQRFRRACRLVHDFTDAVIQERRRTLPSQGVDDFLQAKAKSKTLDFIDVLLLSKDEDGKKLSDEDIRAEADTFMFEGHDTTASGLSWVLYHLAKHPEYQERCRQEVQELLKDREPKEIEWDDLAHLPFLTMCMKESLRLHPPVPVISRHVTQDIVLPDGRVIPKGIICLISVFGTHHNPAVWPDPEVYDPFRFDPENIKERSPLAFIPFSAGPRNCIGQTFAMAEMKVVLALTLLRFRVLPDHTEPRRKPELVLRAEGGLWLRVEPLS
Summary of the method: (§1)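 Pooled human liver microsomes (20 mg/ml protein) in 100 mM KH2PO4 pH 7.2. d6-αTQ–BSA complex added from a 4.4 mM stock. Preincubated 10 min at 37 °C, then NADPH added to 1 mM final (NAD at 1 mM if used); 20 min at 37 °C, then chilled on ice. d0-ω-hydroxy-αTQ added as internal standard, extracted with ethyl acetate then hexanes:MTBE. Read-out by positive-ion C18 LC-MS.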

Cytochrome P450 4F2 [2] = target: T1, Cytochrome P450 4F2; assay: (§2) Drug level assessed as recombinant human CYP4F2 expressed in insect cell microsomes-mediated compound formation by measuring compound retention time treated with BSA bound d6-alpha-tocopheryl quinone at 10 uM preincubated for 10 mins followed by NADPH addition measured after 20 mins in presence of recombinant human CYP reductase and cytochrome b5 by LS-MS analysis; conditions: recombinant enzyme
Summary of the method: (§3)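 Insect cell microsomes co-expressing recombinant human CYP4F2, cytochrome b5 and NADPH P450 reductase (100 pmol CYP/mL) in 100 mM KH2PO4 pH 7.2 with d6-αTQ–BSA complex (10 μM). Preincubated 10 min at 37 °C, then NADPH added to 1 mM final; 20 min at 37 °C, then chilled on ice. Internal standard d0-ω-hydroxy-αTQ added, extracted with ethyl acetate then hexanes:MTBE. Products identified by reversed-phase C18 LC-MS retention time and mass spectra.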

Cytochrome P450 4F2 [3] = target: T1, Cytochrome P450 4F2; assay: as §2, with “formation” for “formation by measuring compound retention time”; conditions: recombinant enzyme; summary of the method: as §3
Cytochrome P450 4F2 [4] = target: T1, Cytochrome P450 4F2; assay: Drug level in human liver microsomes treated with BSA bound d6-alpha-tocopheryl quinone assessed as CYP4F2-mediated compound formation by measuring compound retention time at 4.4 mM preincubated for 10 mins followed by NADPH addition measured after 20 mins by LS-MS analysis; summary of the method: as §1

Drug metabolism (Cytochrome P450 4F2 [1])	Retention_time (Cytochrome P450 4F2 [2])	Drug metabolism (Cytochrome P450 4F2 [3])	Retention_time (Cytochrome P450 4F2 [4])	Compound
Metabolite_Detected	8.8 min	Metabolite_Detected	8.8 min	[2H]C([2H])([2H])C1=C(C)C(=O)C(CC[C@](C)(O)CCC[C@H](C)CCC[C@H](C)CCCC(C)CO)=C(C([2H])([2H])[2H])C1=O (stereo not given in full)
Metabolite_Detected	7.42 min	Metabolite_Detected	7.1 min	[2H]C([2H])([2H])C1=C(C)C(=O)C(CC[C@](C)(O)CCC[C@H](C)CCC[C@H](C)CCCC(C)C(=O)O)=C(C([2H])([2H])[2H])C1=O (stereo not given in full)

Compound	Drug metabolism (Cytochrome P450 4F2 [1])	Retention_time (Cytochrome P450 4F2 [2])	Drug metabolism (Cytochrome P450 4F2 [3])	Retention_time (Cytochrome P450 4F2 [4])
[2H]C([2H])([2H])C1=C(C)C(=O)C(CC[C@](C)(O)CCC[C@H](C)CCC[C@H](C)CCCC(C)C)=C(C([2H])([2H])[2H])C1=O	Metabolite_Detected			11.87 min
